Published values gathered from unrelated publications.
Compare with care: the assays were run in different laboratories.
Observed: metabolic stability

| Compound | species | matrix | tested at | time | pH | quantity | value |
| --- | --- | --- | --- | --- | --- | --- | --- |
| CCCCCn1cc(C(=O)Nc2cccc3ccccc23)c2ccccc21 | male human | liver microsomes | 1 µM |  | pH 7.4 | microsomal CLint | 300 µL/min/mg |
| C[C@H]1CN(Cc2ccc(C(F)(F)F)cc2N2CCOCC2)CCN1C(=O)n1ccc(S(=O)(=O)N(C)C)n1 | human | liver microsomes |  |  |  | microsomal CLint | 480 µL/min/mg |
| CN(C)CCc1c[nH]c2ccccc12 | human | hepatocytes | 0.6 µM |  |  | hepatocyte CLint | 19.4 µL/min/10⁶ cells |
| Cc1nonc1Cn1nnc2c(N3CC[C@H](O)C3)nc(C(C)(C)C)nc21 | human | hepatocytes |  |  |  | hepatocyte CLint | 8.1 µL/min/10⁶ cells |
| CCCCCn1nc(C(=O)Nc2cccc3ccccc23)c2ccccc21 | male human | liver microsomes | 1 µM |  | pH 7.4 | microsomal CLint | 410 µL/min/mg |
| Cc1nc2c(=O)n(C)c(=O)nc-2n(C)n1 | human | liver microsomes |  |  |  | microsomal CLint | < 7.4 µL/min/mg |
| C[C@H](C(=O)N[C@H]1COc2ccccc2[C@@H]1S(C)(=O)=O)c1ccc(F)cc1 | human | liver microsomes | 1 µM | 1 h |  | microsomal CLint | 3 µL/min/mg |
| Cc1ccc(F)c2cc(C(=O)N[C@@H]3CCC[C@H](N4CC[C@H](N(C)S(C)(=O)=O)C4)C3)[nH]c12 | human | hepatocytes | 0.5 µM | 2 h |  | scaled CLint | 51 mL/min/kg |
| COC(=O)N[C@H](C(=O)NN(CC[C@@]1(Cc2ccccc2)C(=O)N([C@H]2c3ccccc3C[C@H]2O)C[C@@H]1O)Cc1ccc(Br)cc1)C(C)(C)C | human | liver microsomes | 1 µM |  | pH 7.35 | microsomal CLint | > 300 µL/min/mg |
| Cc1ncc2n1-c1ccc(Cl)cc1C(c1ccccc1F)=NC2 | human | liver microsomes | 1 µM |  |  | microsomal CLint | > 250 µL/min/mg |
| Cc1nc([C@@](C)(CC2CC2)NC(=O)c2cc(OCC(F)(F)F)c(C3CC3)cn2)no1 | human | hepatocytes |  |  |  | hepatocyte CLint | 17 µL/min/10⁶ cells |
| Cc1cc(C)nc(Nc2ncc(C(=O)NCCc3c(C)[nH]c4ccccc34)cn2)c1 | human | liver microsomes | 1 µM |  |  | microsomal CLint | 25 µL/min/mg |
| C#Cc1ccc2c(c1)C(c1ccccn1)=NCc1c(-c3cnco3)ncn1-2 | human | liver microsomes |  |  |  | microsomal CLint | 0.046 µL/min/mg |
| NCCc1c[nH]c2ccc(O)cc12 | human | hepatocytes | 5 µM |  |  | hepatocyte CLint | 38.6 µL/min/10⁶ cells |
| CN1CCN(Cc2ccc(NC(=O)c3cncc(C#Cc4cnc(N)c5ncccc45)c3)cc2C(F)(F)F)CC1 | human | liver microsomes |  |  |  | microsomal CLint | 3.6 µL/min/mg |
